This series is described as follows: Permeation study in Kerski diffusion cells with PermeaPad biomimetic barrier. Format: in vitro ADME. Conditions: in the investigated time interval (up to 60 min), pH 7.4, 37 °C. A digest of the protocol: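 Drug-loaded minitablets, composite films or solutions (0.2 mg per 0.64 cm2) placed in donor; composites applied to buffer-moistened membrane. Acceptor: 10 mM dipotassium hydrogen phosphate, pH 7.4, stirred 350 rpm, 37 °C. Samples at 5, 10, 15, 20, 25, 30, 40, 50, 60 min with medium replacement. Quantified by HPLC with fluorescence detection (excitation 278 nm); mean ± SD, n = 3.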

On to `NC(=O)CC[C@@H]1NC(=O)[C@H](Cc2ccccc2)NC(=O)[C@H](Cc2ccc(O)cc2)NC(=O)CCSSC[C@@H](C(=O)N2CCC[C@H]2C(=O)N[C@H](CCCN=C(N)N)C(=O)NCC(N)=O)NC(=O)[C@H](CC(N)=O)NC1=O` [DDAVP, 1-desamino-8-D-arginin-vasopressin], for which the “cumulative drug concentration permeated” value is ~2.6 μg/cm^2.

The record behind these values is article PMC8220551 (International Journal of Pharmaceutics: X, 2021).
